Apaf1 inhib: human Apaf-1 inhibition; O14727; reconstituted apoptosome caspase-3 activity, DEVD-Rh110 fluorescence; inhibition, % at 20 µM; 330,000 tested, 0.71% active; AID 489030; active = inhibition of at least 40% at 20 µM
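Material: reconstituted apoptosome with Apaf-1, cytochrome c, caspase-9, procaspase-3, dATP / Buffer or medium: pH 7.5 Hepes buffer with CHAPS, BSA, DTT / Also added: cytochrome c with DEVD-Rh110 / Schedule: compound with Apaf-1, dATP, procaspase-3 30 min, then 50 min reaction, room temperature / Technique: rhodamine 110 fluorescence at Ex 480/Em 540 nm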
MEKK2wt PB1 HTS: raises or lowers MEK5 binding to wildtype human MEKK2 PB1 domain | Q9Y2U5 | AID 1531 | 290,000 tested, 1.1% active | bead flow cytometry, Alexa488-MEK5 binding to MEKK2 WT; actives lie on both sides | binding response (% of control), % at 10 µM; in the data active = binding response below about 67% or above about 130%
UBC13 inh: inhibitors of human UBC13 polyubiquitin chain formation | TR-FRET | inhibition, % at 20 µM | P61088 | 330,000 tested, 0.47% active; in the data active = inhibition above about 45%, passing the limit was not always enough
PREPL inhibitor: human PREPL enzyme inhibition; recombinant PREPL, fluorescence polarization activity-based probe; Q4J6C6; inhibition, % at 5.96 µM; 320,000 tested, 0.68% active; in the data active = inhibition above about 43%
Target sequence (Q4J6C6 whole entry, looked up): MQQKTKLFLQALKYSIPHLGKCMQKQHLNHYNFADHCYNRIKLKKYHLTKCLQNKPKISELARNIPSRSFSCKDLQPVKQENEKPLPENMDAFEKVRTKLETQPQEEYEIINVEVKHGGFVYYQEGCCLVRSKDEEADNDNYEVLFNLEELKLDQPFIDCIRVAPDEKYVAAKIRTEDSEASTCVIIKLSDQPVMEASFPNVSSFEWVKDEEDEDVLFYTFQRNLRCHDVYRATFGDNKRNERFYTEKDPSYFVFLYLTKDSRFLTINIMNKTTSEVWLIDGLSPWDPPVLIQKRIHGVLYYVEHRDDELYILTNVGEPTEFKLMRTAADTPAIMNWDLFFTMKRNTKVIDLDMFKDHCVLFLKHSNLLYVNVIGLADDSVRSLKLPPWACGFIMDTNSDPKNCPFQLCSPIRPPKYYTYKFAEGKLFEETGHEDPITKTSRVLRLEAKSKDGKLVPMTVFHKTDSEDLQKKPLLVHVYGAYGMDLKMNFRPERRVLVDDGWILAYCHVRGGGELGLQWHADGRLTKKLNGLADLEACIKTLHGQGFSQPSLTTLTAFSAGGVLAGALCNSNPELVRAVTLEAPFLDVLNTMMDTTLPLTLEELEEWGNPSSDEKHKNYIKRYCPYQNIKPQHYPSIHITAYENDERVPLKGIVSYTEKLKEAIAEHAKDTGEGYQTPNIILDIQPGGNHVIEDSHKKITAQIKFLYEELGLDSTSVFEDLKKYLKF
MEKK2mut PB1 HTS: signal of MEK5 binding to mutant human MEKK2 PB1 domain; 290,000 tested, 0.35% active; percent response, % at 10 µM; AID 1530; bead flow cytometry, Alexa488-MEK5 binding to MEKK2 mutant; in the data active = percent response above about 24%, passing the limit was not always enough
MEKK3 PB1 HTS: raises or lowers MEK5 binding to the human MEKK3 PB1 domain; Q99759; AID 1529; bead-based flow cytometry, Alexa488-MEK5 binding to MEKK3; actives lie on both sides; 0 = blocked by unlabeled MEK5, 100 = vehicle; 290,000 tested, 1.4% active; binding response (% of control), % at 10 µM;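 active = binding response more than 3 SD above or below the average of its plate-row segment, actives on both sides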;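 note: Alexa488 bead fluorescence after subtracting the streptavidin-only scavenger bead signal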
MEKK2wt confirm: raises or lowers MEK5 binding to wildtype human MEKK2, retest; 5,900 tested, 2.4% active; bead flow cytometry, Alexa488-MEK5 binding to MEKK2 WT; actives lie on both sides; binding response (% of control), % at 10 µM; shares compounds with MEKK3 PB1 HTS; in the data active = binding response below about 16% or above about 210%; inactive = in between
MEKK2mut-MEK5: signal of MEK5 binding to mutant human MEKK2, retest. shares compounds with MEKK3 PB1 HTS. bead flow cytometry, Alexa488-MEK5 binding to MEKK2 mutant. percent response, % at 10 µM. 5,900 tested, 2% active; in the data active = percent response mostly above about 71%, no sharp cut-off; inactive = mostly below about 38%;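 note: higher means compound restores mutant binding toward wildtype level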
MEKK3-MEK5 inh: MEKK3-MEK5 PB1 inhibition, single concentration confirmation; binding response (% of control), % at 10 µM; AID 1894; shares compounds with MEKK3 PB1 HTS; bead flow cytometry, Alexa488-MEK5 binding to MEKK3; stronger effect = lower value; 5,900 tested, 1.8% active;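 active = binding response below 72% of control, or above a set upper limit, though filed actives all read lower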
Hits are given with their value; [ ] = remark or other dose. This is a sample that favours compounds with a hit; in the whole collection about 3.1% have one here.

`C=CCNC(=O)CN(c1ccc(OC)cc1OC)S(C)(=O)=O` gave Apaf1 inhib inactive, MEKK2wt PB1 HTS inactive, UBC13 inh inactive, PREPL inhibitor inactive, MEKK2mut PB1 HTS inactive, MEKK3 PB1 HTS 127.0, MEKK2wt confirm inactive, MEKK2mut-MEK5 inactive and MEKK3-MEK5 inh inactive.
`Cn1cc(CN2CCc3sccc3C2)c(-c2ccccc2F)n1` gave Apaf1 inhib inactive, MEKK2wt PB1 HTS inactive, UBC13 inh inactive, PREPL inhibitor inactive, MEKK2mut PB1 HTS inactive and MEKK3 PB1 HTS inactive.
Screening COc1ccc(/C=N/NC(=O)Cc2n[nH]c(=O)[nH]c2=O)cc1 returned Apaf1 inhib inactive, MEKK2wt PB1 HTS inactive, UBC13 inh inactive, PREPL inhibitor inactive, MEKK2mut PB1 HTS inactive and MEKK3 PB1 HTS inactive.
`O=c1ccc(Cl)cn1Cc1ccccc1F` gave Apaf1 inhib inactive, MEKK2wt PB1 HTS inactive, UBC13 inh inactive, PREPL inhibitor inactive, MEKK2mut PB1 HTS inactive, MEKK3 PB1 HTS 127.0, MEKK2wt confirm inactive, MEKK2mut-MEK5 inactive and MEKK3-MEK5 inh inactive.
Screening CN(C)CCN1C(=O)c2oc3ccc(Cl)cc3c(=O)c2C1c1cccc(Br)c1 (centres undefined) returned Apaf1 inhib inactive, MEKK2wt PB1 HTS 139, UBC13 inh inactive, PREPL inhibitor inactive, MEKK2mut PB1 HTS inactive, MEKK3 PB1 HTS 129, MEKK2wt confirm inactive, MEKK2mut-MEK5 inactive and MEKK3-MEK5 inh inactive.
`CCN(C(=O)CSc1n[nH]c(N)n1)c1cccc2ccccc12` gave Apaf1 inhib inactive, UBC13 inh inactive and PREPL inhibitor inactive.
Screening O=C(/C=C/c1ccccc1)NC(=S)Nc1ccccc1 returned Apaf1 inhib inactive, MEKK2wt PB1 HTS inactive, UBC13 inh inactive, PREPL inhibitor inactive, MEKK2mut PB1 HTS inactive, MEKK3 PB1 HTS 122, MEKK2wt confirm inactive, MEKK2mut-MEK5 inactive and MEKK3-MEK5 inh inactive.
`COc1ccccc1Nc1nc(-c2sc(N)nc2C)cs1` gave Apaf1 inhib inactive, MEKK2wt PB1 HTS inactive, UBC13 inh inactive, PREPL inhibitor inactive, MEKK2mut PB1 HTS inactive and MEKK3 PB1 HTS inactive.
Screening COc1ccc(/C=N\NC(=O)CNC(=O)C(c2ccccc2)c2ccccc2)cc1[N+](=O)[O-] returned Apaf1 inhib inactive, MEKK2wt PB1 HTS inactive, UBC13 inh inactive, PREPL inhibitor inactive, MEKK2mut PB1 HTS inactive, MEKK3 PB1 HTS 143, MEKK2wt confirm inactive, MEKK2mut-MEK5 inactive and MEKK3-MEK5 inh inactive.
For Cc1cc2ccccc2n1CCNC(=O)c1ccc(S(=O)(=O)N2CCCCC2)cc1 the results were Apaf1 inhib inactive, MEKK2wt PB1 HTS inactive, UBC13 inh inactive, PREPL inhibitor inactive, MEKK2mut PB1 HTS inactive, MEKK3 PB1 HTS 82.0[inhibitor], MEKK2wt confirm inactive, MEKK2mut-MEK5 inactive and MEKK3-MEK5 inh inactive.
